{"data": "Measured values gathered from unrelated publications", "read-out": "cell growth or viability"}
{"SMILES": "O=C(Nc1ccc(Cl)cc1)Nc1cccc(-c2cn(Cc3cccc(Br)c3)nn2)c1", "cell line": "Huh-7", "test": "CCK-8", "conditions": "72 h", "IC50 [µM]": 32.3}
{"SMILES": "c1ccc(-c2noc(-c3nn(Cc4ccc5ccccc5c4)c4ccccc34)n2)cc1", "cell line": "HepG2", "conditions": "48 h", "IC50 [µM]": 115}
{"SMILES": "O=C(Nc1ccc(Cl)cc1)Nc1cccc(-c2cn(Cc3cccc(Cl)c3)nn2)c1", "cell line": "Huh-7", "test": "CCK-8", "conditions": "72 h", "IC50 [µM]": 15.1}
{"SMILES": "O=c1[nH]cc(F)c(=O)[nH]1", "cell line": "Huh-7", "test": "CCK-8", "conditions": "72 h", "IC50 [µM]": 17.2}
{"SMILES": "COC(=O)c1ccc2c(c1)NC(=O)/C2=C(\\Nc1ccc(N(C)C(=O)CN2CCN(C)CC2)cc1)c1ccccc1", "cell line": "HEK-293T", "test": "MTT", "conditions": "24 h", "IC50 [µM]": 0.8}
{"SMILES": "Cc1nc(Nc2ncc(C(=O)Nc3c(C)cccc3Cl)s2)cc(N2CC[C@H](O)C2)n1", "cell line": "Ramos", "test": "ATP luminescence", "conditions": "72 h", "IC50 [µM]": "> 10"}
{"SMILES": "CN1CCC(NC2CCc3[nH]c4c(C(N)=O)ccc(-c5ccccc5Cl)c4c3C2)CC1 (centres unmarked)", "cell line": "Ramos", "conditions": "96 h", "IC50 [µM]": 0.0114}
{"SMILES": "CNC(=O)c1cc(Oc2ccc(NC(=O)Nc3ccc(Cl)c(C(F)(F)F)c3)cc2)ccn1", "cell line": "THLE3", "test": "imaging", "conditions": "72 h", "IC50 [µM]": 8.78}
{"SMILES": "COc1ccc(NC(=O)Nc2cccc(-c3cn(Cc4ccccc4C)nn3)c2)cc1", "cell line": "Huh-7", "test": "CCK-8", "conditions": "72 h", "IC50 [µM]": 10.8}
{"SMILES": "COc1cccc2c1C(=O)c1c(O)c3c(c(O)c1C2=O)C[C@@](O)(C(=O)CO)C[C@@H]3O[C@H]1C[C@H](N)[C@H](O)[C@H](C)O1", "cell line": "HEK-293T", "test": "MTT", "conditions": "24 h", "IC50 [µM]": 1.39}
{"SMILES": "CN1CCN(c2ccc(Nc3c4ccccc4nc4ccccc34)cc2)CC1", "cell line": "THLE3", "test": "imaging", "conditions": "72 h", "IC50 [µM]": 8.63}
{"SMILES": "O=[N+]([O-])c1cc(Br)c(O)c(C=NNc2ccccc2)c1", "cell line": "HEK-293T", "test": "MTT", "conditions": "24 h", "IC50 [µM]": 23}
{"SMILES": "COc1cccc2c1C(=O)c1c(O)c3c(c(O)c1C2=O)C[C@@](O)(C(=O)CO)C[C@@H]3O[C@H]1C[C@H](N)[C@H](O)[C@H](C)O1", "cell line": "Huh-7", "test": "ATP luminescence", "conditions": "72 h", "IC50 [µM]": 0.6}
{"SMILES": "O=[N+]([O-])c1cc(I)c(O)c(C=NNc2ccc(Cl)cc2)c1", "cell line": "HEK-293T", "test": "MTT", "conditions": "24 h", "IC50 [µM]": 12.3}
{"SMILES": "COc1ccc(NC(=O)Nc2cccc(-c3cn(Cc4ccc(Br)cc4)nn3)c2)cc1", "cell line": "Huh-7", "test": "CCK-8", "conditions": "72 h", "IC50 [µM]": 15.9}
{"SMILES": "O=[N+]([O-])c1cc(I)c(O)c(C=NNc2ccc(C(F)(F)F)cc2)c1", "cell line": "HEK-293T", "test": "MTT", "conditions": "24 h", "IC50 [µM]": 8.11}
{"SMILES": "COc1ccc(NC(=O)Nc2cccc(-c3cn(Cc4cccc(Cl)c4)nn3)c2)cc1", "cell line": "Huh-7", "test": "CCK-8", "conditions": "72 h", "IC50 [µM]": 13.5}
